This is an account of results in ChEMBL document CHEMBL1156470, “Inhibition of the activation of multiple serine proteases with a cathepsin C inhibitor requires sustained exposure to prevent pro-enzyme processing” (J Biol Chem, 2007).

One assay has as its target Dipeptidyl peptidase 1 (Homo sapiens, UniProt P53634). In words: Inhibition of intracellular cathepsin C active site in human U937 cells assessed as reduction of Ala-4[125I]Phe-DMK labeled 23 kDa protein at 10 uM by autoradiography based pulse chase assay. It is filed as cell-based. The note with it: U-937. In a few lines: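 U937 cells (200,000) preincubated 30 min with 10 μM competitor or 0.5% Me₂SO, then labelled 15 min with 0.5 nM Ala-4-[¹²⁵I]Phe-DMK. Quenched with 1 μM unlabelled probe, washed, and lysed in 20 mM MES pH 6.0, 50 mM NaCl, 0.5% NP-40. Run on reducing 10–20% SDS-PAGE; film exposed 6–24 h.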

A further assay addresses T1, Myeloblastin (Homo sapiens, UniProt P24158).
T1 sequence (P24158 whole entry): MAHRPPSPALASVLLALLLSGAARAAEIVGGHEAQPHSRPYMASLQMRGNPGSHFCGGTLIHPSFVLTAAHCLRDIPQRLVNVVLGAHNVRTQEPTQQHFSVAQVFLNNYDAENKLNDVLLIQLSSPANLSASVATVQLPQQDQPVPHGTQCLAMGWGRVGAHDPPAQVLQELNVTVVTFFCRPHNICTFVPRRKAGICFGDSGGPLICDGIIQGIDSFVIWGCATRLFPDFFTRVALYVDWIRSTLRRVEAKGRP
In words: Inhibition of proteinase-3 in human U937 cells. It is filed as cell-based, U-937.

The next assay addresses T2, Cathepsin G (Mus musculus, UniProt P28293).
T2 sequence (P28293 whole entry): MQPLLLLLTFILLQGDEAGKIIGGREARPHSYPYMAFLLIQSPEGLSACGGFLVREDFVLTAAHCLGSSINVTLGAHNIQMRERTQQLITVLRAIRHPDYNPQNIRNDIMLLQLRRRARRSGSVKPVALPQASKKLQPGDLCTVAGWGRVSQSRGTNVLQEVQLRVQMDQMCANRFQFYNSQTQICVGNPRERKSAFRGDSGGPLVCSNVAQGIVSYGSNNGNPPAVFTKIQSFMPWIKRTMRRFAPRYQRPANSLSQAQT
In words: Inhibition of cathepsin G activation in beta-estradiol differentiated mouse EcoM-G cells after 24 hrs. It is filed as cell-based. In a few lines:
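EcoM-G cells (cultures <3 months old) washed and seeded at 0.5×10^6 cells/ml without β-estradiol. After 24 h, compound added in Me₂SO (final 0.5%), then cells differentiated a further 24 h, harvested and lysed. NE assayed with 400 μM MeOSuc-AAPV-AMC, CG with 1 mM Suc-AAPF-pNA (405 nm, 5 min), Pr-3 with 10 μM internally quenched substrate (ex 328/em 393 nm), all from the same lysates. IC50 from four-parameter Hill fit.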

In assay [1] the target is T3, Neutrophil elastase (Mus musculus) (UniProt Q3UP87).
T3 sequence (whole entry): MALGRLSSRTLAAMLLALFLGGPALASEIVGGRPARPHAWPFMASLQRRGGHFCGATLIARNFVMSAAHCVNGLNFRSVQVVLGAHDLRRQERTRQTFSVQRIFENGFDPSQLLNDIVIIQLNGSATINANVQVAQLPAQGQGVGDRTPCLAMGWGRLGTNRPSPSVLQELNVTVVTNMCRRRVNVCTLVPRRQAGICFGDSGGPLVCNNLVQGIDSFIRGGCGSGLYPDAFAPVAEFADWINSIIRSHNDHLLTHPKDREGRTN
The note with it: EcoM-G, 1 uM.

Another assay deals with U-937. In words: Effect on neutrophil elastase protein expression in human U937 cells at 30 uM after 7 days by Western blot. The format is functional, cell-based. For orientation: A western blot detects proteins with antibodies after separation by electrophoresis.
Assay [2] addresses T4, Cathepsin G (Mus musculus) (UniProt P28293).
T4 sequence (whole entry): T2 sequence (P28293 whole entry)
The experiment in a line: Inhibition of cathepsin G activity in beta-estradiol differentiated mouse EcoM-G cells at 10 uM after 3 days in the absence of estradiol. It is filed as cell-based. In a few lines: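 EcoM-G cells seeded without β-estradiol to differentiate. 10 μM compound or vehicle added 24 h after estrogen removal, and aliquots taken over time up to 3 days. CG activity in extracts measured with 1 mM Suc-Ala-Ala-Pro-Phe-pNA, absorbance at 405 nm over 5 min, in 100 mM Tris pH 7.5, 1 M NaCl.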

The next assay has as its target Procathepsin L (Homo sapiens, UniProt P07711). The experiment in a line: Inhibition of human recombinant cathepsin L after 10 mins.
For the next assay, the system named is U-937 (Homo sapiens). In words: Effect on neutrophil elastase protein expression in human U937 cells at 30 uM after 7 days by Western blot.
Another assay concerns the target T5, Pro-cathepsin H (Homo sapiens, UniProt P09668).
T5 sequence (P09668 whole entry): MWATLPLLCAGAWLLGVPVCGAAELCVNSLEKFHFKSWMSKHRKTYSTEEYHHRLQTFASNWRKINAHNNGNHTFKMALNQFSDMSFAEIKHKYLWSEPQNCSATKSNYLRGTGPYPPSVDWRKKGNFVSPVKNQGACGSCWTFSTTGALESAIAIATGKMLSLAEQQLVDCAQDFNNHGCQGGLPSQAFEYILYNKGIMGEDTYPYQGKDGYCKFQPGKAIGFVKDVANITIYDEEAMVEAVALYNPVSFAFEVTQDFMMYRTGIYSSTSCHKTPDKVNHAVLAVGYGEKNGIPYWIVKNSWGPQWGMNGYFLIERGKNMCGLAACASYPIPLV
The experiment in a line: Inhibition of human recombinant cathepsin H after 10 mins.

A further assay addresses Cathepsin B (Homo sapiens, UniProt P07858). In words: Inhibition of human recombinant cathepsin B after 10 mins.
The next assay has as its target T6, Neutrophil elastase (Homo sapiens, UniProt P08246).
T6 sequence (P08246 whole entry): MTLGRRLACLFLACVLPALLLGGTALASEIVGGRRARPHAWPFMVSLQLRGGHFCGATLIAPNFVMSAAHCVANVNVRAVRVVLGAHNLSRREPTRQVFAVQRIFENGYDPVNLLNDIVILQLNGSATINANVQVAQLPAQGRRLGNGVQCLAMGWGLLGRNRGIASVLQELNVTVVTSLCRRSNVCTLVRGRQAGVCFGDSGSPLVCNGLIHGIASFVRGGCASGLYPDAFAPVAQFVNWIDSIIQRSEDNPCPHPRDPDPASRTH
In words: Blockade of neutrophil elastase processing in human U937 cells after 7 days by fluorogenic substrate cleavage assay. The format is cell-based, U-937. In outline: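 U937 seeded at 1×10^5 cells/ml with vehicle or inhibitor, passaged and diluted 10-fold into fresh medium with compound on days 3 and 5, harvested day 7. Cells washed and lysed in 20 mM Tris pH 7.5, 100 mM NaCl, 0.2% NP-40. NE rate measured with 400 μM MeOSuc-AAPV-AMC (ex 370/em 450 nm, 10 min). % inhibition vs vehicle, four wells per point.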

The target of assay [3] is T3, Neutrophil elastase (Mus musculus). The note with it: EcoM-G, 1 uM. The source holds these as a separate data set.
Another assay addresses Cathepsin S (Homo sapiens, UniProt P25774). The experiment in a line: Inhibition of human recombinant cathepsin S after 10 mins.

Activity calls are given as the source filed them. The calls are words filed in the database; no cut-off is given here.

Chain of Cathepsin S (P25774 whole entry): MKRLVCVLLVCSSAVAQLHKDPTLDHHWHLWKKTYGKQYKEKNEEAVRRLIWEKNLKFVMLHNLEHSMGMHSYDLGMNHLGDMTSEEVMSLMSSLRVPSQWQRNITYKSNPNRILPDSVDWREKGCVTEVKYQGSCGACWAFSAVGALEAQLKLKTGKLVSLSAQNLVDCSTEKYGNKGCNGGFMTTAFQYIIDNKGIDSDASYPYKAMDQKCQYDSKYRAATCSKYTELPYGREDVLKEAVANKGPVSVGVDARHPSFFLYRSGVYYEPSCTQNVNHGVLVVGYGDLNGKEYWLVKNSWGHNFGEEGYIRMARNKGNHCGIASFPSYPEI
Chain of Procathepsin L (P07711 whole entry): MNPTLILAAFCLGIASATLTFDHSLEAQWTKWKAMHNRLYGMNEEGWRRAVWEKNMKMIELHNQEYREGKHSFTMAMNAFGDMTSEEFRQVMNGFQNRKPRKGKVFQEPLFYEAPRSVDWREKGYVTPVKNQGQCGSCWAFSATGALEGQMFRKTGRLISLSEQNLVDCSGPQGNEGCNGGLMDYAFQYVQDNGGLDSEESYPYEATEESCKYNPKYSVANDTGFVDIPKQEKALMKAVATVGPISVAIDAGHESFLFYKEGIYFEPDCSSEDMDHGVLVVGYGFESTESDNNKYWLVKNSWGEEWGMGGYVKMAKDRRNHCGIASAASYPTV
Chain of Dipeptidyl peptidase 1 (P53634 25-134 limits assumed): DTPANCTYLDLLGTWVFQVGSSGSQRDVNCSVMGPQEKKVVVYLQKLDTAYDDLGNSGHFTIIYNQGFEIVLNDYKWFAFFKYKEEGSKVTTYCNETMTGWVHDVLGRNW
Chain of Dipeptidyl peptidase 1 (P53634 231-394 limits assumed): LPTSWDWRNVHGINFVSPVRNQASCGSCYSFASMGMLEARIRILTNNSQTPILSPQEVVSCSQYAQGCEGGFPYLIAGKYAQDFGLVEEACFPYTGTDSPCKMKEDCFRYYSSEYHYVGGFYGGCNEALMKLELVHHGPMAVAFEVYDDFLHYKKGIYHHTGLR
Chain of Dipeptidyl peptidase 1 (P53634 395-463 limits assumed): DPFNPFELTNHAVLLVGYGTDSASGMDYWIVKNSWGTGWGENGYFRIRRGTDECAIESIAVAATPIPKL

In the case of `N#C[C@@]1(NC(=O)[C@@H](N)Cc2cccs2)C[C@@H]1c1ccccc1.O=C(O)C(F)(F)F`, the outcome (at Dipeptidyl peptidase 1; in assay [2]) was Active. The IC50 is > 50 µM on Myeloblastin; 0.48 µM on Cathepsin G; 5.4 µM at Procathepsin L; > 50 µM at Pro-cathepsin H; > 50 µM at Cathepsin B; 0.22 µM against Neutrophil elastase. The IC50 at Cathepsin S came to 5.9 µM. For the same compound, the inhibition in [1] was > 90%; in assay [3], 80%. In addition, the outcome in the assay with U-937 and with U-937 (Homo sapiens) was inactive.

In general, IC50 refers to the concentration at which inhibition is half-maximal. As a reminder, the inhibition is the drop in the measured response relative to a control, in per cent.
